The values below come from ChEMBL document CHEMBL4043285 (J Med Chem, 2018).

Data set [1] in a line: Inhibition of Aurk mouse L929sA cells transfected with human Fas assessed as reduction in cell growth after 24 hrs in presence of TNF by Hoechst 33342 staining-based microscopic assay. In short, it runs like this: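 L929sAhFAS cells exposed to compound; total cell number is counted after 24 h. IC50 is fitted from a dose–response curve of cell growth.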
Data set [2] in a line: Inhibition of Aurk mouse L929sA cells transfected with human Fas assessed as increase in nuclear area after 24 hrs in presence of TNF by Hoechst 33342 staining-based microscopic assay. In short, it runs like this:
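L929sAhFAS cells treated with compound; mean nuclear area is measured and fitted as a sigmoidal dose–response curve.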

Data set [3] concerns the target T1, Receptor-interacting serine/threonine-protein kinase 1 (Mus musculus) (UniProt Q60855).
T1 sequence (whole entry): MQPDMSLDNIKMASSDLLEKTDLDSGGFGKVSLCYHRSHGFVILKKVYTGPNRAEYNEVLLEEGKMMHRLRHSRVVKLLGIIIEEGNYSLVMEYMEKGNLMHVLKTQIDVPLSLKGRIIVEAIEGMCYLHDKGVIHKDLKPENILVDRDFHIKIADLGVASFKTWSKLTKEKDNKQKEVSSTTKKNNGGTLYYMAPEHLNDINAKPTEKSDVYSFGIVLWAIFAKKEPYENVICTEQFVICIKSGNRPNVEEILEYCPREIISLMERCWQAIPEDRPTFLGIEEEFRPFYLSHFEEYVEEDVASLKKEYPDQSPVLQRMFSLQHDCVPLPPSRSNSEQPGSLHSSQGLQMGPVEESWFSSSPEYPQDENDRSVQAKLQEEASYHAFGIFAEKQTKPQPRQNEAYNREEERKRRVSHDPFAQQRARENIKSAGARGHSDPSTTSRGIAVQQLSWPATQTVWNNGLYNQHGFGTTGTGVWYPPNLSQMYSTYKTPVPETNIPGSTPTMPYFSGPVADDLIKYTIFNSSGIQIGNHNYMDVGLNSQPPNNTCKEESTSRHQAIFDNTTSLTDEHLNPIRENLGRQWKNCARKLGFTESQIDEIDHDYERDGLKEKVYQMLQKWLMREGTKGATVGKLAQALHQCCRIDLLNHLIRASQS
The data set can be described thus: Inhibition of RIPK1 in mouse L929sA cells transfected with human Fas assessed as inhibition in TNF-induced necroptosis at 3 uM pretreated for 0.5 hrs followed by TNF and zVAD.fmk addition measured after 3 hrs by Hoechst 33342/propidium iodide staining-based assay relative to control. Format: cell-based.

The target of data set [4] is T1, Receptor-interacting serine/threonine-protein kinase 1 (Mus musculus). The data set can be described thus: Inhibition of RIPK1 in mouse L929sA cells transfected with human Fas assessed as inhibition in TNF-induced necroptosis at 3 uM pretreated for 24 hrs followed by TNF and zVAD.fmk addition measured after 3 hrs by Hoechst 33342/propidium iodide staining-based assay relative to control. It is filed as cell-based.

In data set [5] the test system is Aurk (Aurora kinase). The data set can be described thus: Inhibition of Aurk in mouse L929sA cells transfected with human Fas assessed as reduction in cell growth at 3 uM after 24 hrs in presence of TNF by Hoechst 33342 staining-based microscopic assay relative to control.
In data set [6] the test system is Aurk (Aurora kinase). The experiment in a line: Inhibition of Aurk in mouse L929sA cells transfected with human Fas assessed as increase in nuclear area at 3 uM after 24 hrs in presence of TNF by Hoechst 33342 staining-based microscopic assay relative to control. It is filed as cell-based.

As usually defined, the IC50 is the midpoint of a concentration-inhibition curve. For orientation: inhibition means the relative decrease from the control value, in per cent.

As for `Cc1[nH]nc(Nc2nc(Nc3ccc(NC(=O)C4CC4)cc3)nc(N3CCN(C)CC3)n2)c1C`, the IC50 in data set [1] and in data set [2] was > 3000 nM each time. Moreover, the inhibition in data set [3] and in data set [4] was < 50% in each case. For the same compound, the inhibition at 24 h, 3 µM in data set [5] and in data set [6] was < 50% each time.

As for `Cc1cc(Nc2nc(Sc3ccc(NC(=O)C4CC4)cc3)nc(N3CCOCC3)n2)n[nH]1`, the IC50 in data set [1] and in data set [2] was > 3000 nM each time. Also, the inhibition at 24 h, 3 µM in data set [5] and in data set [6] was < 50% in each case.

With `Cc1[nH]nc(Nc2nc(Nc3ccc(NC(=O)C4CC4)cc3)nc(N3CCOCC3)n2)c1C`, the IC50 in data set [1] and in data set [2] was > 3000 nM throughout. In addition, the inhibition in data set [3] and in data set [4] was < 50% throughout. Moreover, the inhibition at 24 h, 3 µM in data set [5] and in data set [6] was < 50% each time.

As for `Cc1[nH]nc(Nc2nc(Sc3ccc(NC(=O)C4CC4)cc3)nc(N3CCOCC3)n2)c1C`, the IC50 in data set [1] and in data set [2] was > 3000 nM in each case. The inhibition in data set [3] and in data set [4] was < 50% throughout. Besides, the inhibition at 24 h, 3 µM in data set [5] and in data set [6] was < 50% each time.

Consider `Cc1cc(Nc2nc(Sc3ccc(NC(=O)C4CCCCC4)cc3)nc(N3CCOCC3)n2)n[nH]1`, for which the values for the IC50 in data set [1] and in data set [2] were 2170 nM and > 3000 nM, respectively. Also, the inhibition in data set [3] is < 50%. Moreover, the inhibition at 24 h, 3 µM in data set [6] is < 50%.

For the compound `Cc1cc(Nc2cc(N3CCCCC3)nc(Sc3ccc(NC(=O)C4CC4)cc3)n2)n[nH]1`, the IC50 in data set [1] worked out at 1320 nM; in data set [2] it was 1000 nM.

As to `Cc1[nH]nc(Nc2cc(N3CCOCC3)nc(Nc3ccc(NC(=O)C4CC4)cc3)n2)c1C`, the IC50 in data set [1] and in data set [2] was > 3000 nM throughout. The inhibition in data set [3] and in data set [4] was < 50% throughout. Besides, the inhibition at 24 h, 3 µM in data set [5] and in data set [6] was < 50% each time.

As to `Cc1[nH]nc(Nc2cc(N3CCCCC3)nc(Nc3ccc(NC(=O)C4CCCCC4)cc3)n2)c1C`, the IC50 in data set [1] and in data set [2] was > 3000 nM in each case. In addition, the inhibition in data set [3] and in data set [4] was < 50% each time. The inhibition at 24 h, 3 µM in data set [5] and in data set [6] was < 50% in each case.

As to `Cc1[nH]nc(Nc2nc(Nc3ccc(NC(=O)C4CCCCC4)cc3)nc(N3CCOCC3)n2)c1C`, the IC50 in data set [1] and in data set [2] was > 3000 nM each time. For the same compound, the inhibition in data set [3] and in data set [4] was < 50% in each case. The inhibition at 24 h, 3 µM in data set [5] and in data set [6] was < 50% throughout.

Regarding `Cc1cc(Nc2cc(N3CCCCC3)nc(Nc3ccc(NC(=O)C4CCCCC4)cc3)n2)n[nH]1`, the IC50 in data set [1] and in data set [2] was > 3000 nM in each case. For the same compound, the inhibition in data set [3] is < 50%. Moreover, the inhibition at 24 h, 3 µM in data set [5] and in data set [6] was < 50% each time.

Turning to `Cc1cc(Nc2nc(Nc3ccc(NC(=O)C4CCCCC4)cc3)nc(N3CCOCC3)n2)n[nH]1`, the IC50 in data set [1] is 2300 nM; in data set [2], > 3000 nM. Also, the inhibition in data set [3] and in data set [4] was < 50% in each case. Further, the inhibition at 24 h, 3 µM in data set [6] is < 50%.

In the case of `Cc1cc(Nc2nc(Nc3ccc(NC(=O)C4CCCCC4)cc3)nc(N3CCN(C)CC3)n2)n[nH]1`, the IC50 in data set [1] and in data set [2] was > 3000 nM in each case. Besides, the inhibition in data set [3] and in data set [4] was < 50% each time. Further, the inhibition at 24 h, 3 µM in data set [5] and in data set [6] was < 50% each time.

`Cc1[nH]nc(Nc2nc(Sc3ccc(NC(=O)C4CC4)cc3)nc(N3CCCCC3)n2)c1C`: the IC50 in data set [1] and in data set [2] was > 3000 nM each time. The inhibition in data set [3] and in data set [4] was < 50% throughout. The inhibition at 24 h, 3 µM in data set [5] and in data set [6] was < 50% each time.

With `Cc1[nH]nc(Nc2nc(Sc3ccc(NC(=O)C4CCCCC4)cc3)nc(N3CCN(C)CC3)n2)c1C`, the IC50 in data set [1] and in data set [2] was > 3000 nM throughout. Besides, the inhibition in data set [3] and in data set [4] was < 50% throughout. Further, the inhibition at 24 h, 3 µM in data set [5] and in data set [6] was < 50% in each case.

For the compound `Cc1[nH]nc(Nc2cc(N3CCCCC3)nc(Nc3ccc(NC(=O)C4CC4)cc3)n2)c1C`, the IC50 in data set [1] and in data set [2] was > 3000 nM throughout. Also, the inhibition in data set [3] and in data set [4] was < 50% in each case. For the same compound, the inhibition at 24 h, 3 µM in data set [5] and in data set [6] was < 50% throughout.

Turning to `Cc1cc(Nc2cc(N3CCCCC3)nc(Sc3ccc(NC(=O)C4CCCCC4)cc3)n2)n[nH]1`, the IC50 was 813 nM in data set [1] and > 3000 nM in data set [2]. Besides, in data set [6], the inhibition at 24 h, 3 µM is < 50%.

With `Cc1[nH]nc(Nc2nc(Sc3ccc(NC(=O)C4CC4)cc3)nc(N3CCN(C)CC3)n2)c1C`, the IC50 in data set [1] and in data set [2] was > 3000 nM each time. Further, the inhibition in data set [3] and in data set [4] was < 50% in each case. Moreover, the inhibition at 24 h, 3 µM in data set [5] and in data set [6] was < 50% in each case.

In the case of `Cc1[nH]nc(Nc2nc(Sc3ccc(NC(=O)C4CCCCC4)cc3)nc(N3CCCCC3)n2)c1C`, the IC50 in data set [1] and in data set [2] was > 3000 nM throughout. Further, the inhibition in data set [3] and in data set [4] was < 50% throughout. The inhibition at 24 h, 3 µM in data set [5] and in data set [6] was < 50% throughout.

As to `Cc1cc(Nc2nc(Sc3ccc(NC(=O)C4CCCCC4)cc3)nc(N3CCCCC3)n2)n[nH]1`, the IC50 in data set [1] and in data set [2] was > 3000 nM throughout. In addition, the inhibition in data set [3] and in data set [4] was < 50% in each case. The inhibition at 24 h, 3 µM in data set [5] and in data set [6] was < 50% throughout.

Turning to `Cc1[nH]nc(Nc2cc(N3CCN(C)CC3)nc(Sc3ccc(NC(=O)C4CCCCC4)cc3)n2)c1C`, the IC50 in data set [1] and in data set [2] was > 3000 nM throughout. Besides, the inhibition in data set [3] and in data set [4] was < 50% throughout. For the same compound, the inhibition at 24 h, 3 µM in data set [5] and in data set [6] was < 50% each time.

For the compound `Cc1[nH]nc(Nc2cc(N3CCN(C)CC3)nc(Nc3ccc(NC(=O)C4CC4)cc3)n2)c1C`, the IC50 in data set [1] and in data set [2] was > 3000 nM in each case. Further, the inhibition in data set [3] and in data set [4] was < 50% throughout. Further, the inhibition at 24 h, 3 µM in data set [5] and in data set [6] was < 50% throughout.

Turning to `Cc1cc(Nc2cc(N3CCOCC3)nc(Nc3ccc(NC(=O)C4CCCCC4)cc3)n2)n[nH]1`, the IC50 in data set [1] is 2250 nM; in data set [2], > 3000 nM. Also, the inhibition at 24 h, 3 µM in data set [6] was < 50%.

Regarding `Cc1cc(Nc2cc(N3CCOCC3)nc(Sc3ccc(NC(=O)C4CC4)cc3)n2)n[nH]1`, the figures for the IC50 in data set [1] and in data set [2] were 1000 nM and 1040 nM, respectively.

On to `Cc1cc(Nc2cc(N3CCN(C)CC3)nc(Nc3ccc(NC(=O)C4CCCCC4)cc3)n2)n[nH]1`, for which the IC50 in data set [1] and in data set [2] was > 3000 nM throughout. The inhibition at 24 h, 3 µM in data set [5] and in data set [6] was < 50% throughout.

For the compound `Cc1cc(Nc2cc(N3CCOCC3)nc(Sc3ccc(NC(=O)C4CCCCC4)cc3)n2)n[nH]1`, the results for the IC50 in data set [1] and in data set [2] were 214 nM and < 600 nM, respectively.

For the compound `Cc1cc(Nc2cc(N3CCN(C)CC3)nc(Sc3ccc(NC(=O)C4CCCCC4)cc3)n2)n[nH]1`, the results for the half-inhibitory concentration (IC50) in data set [1] and in data set [2] were < 600 nM and > 3000 nM, respectively. The inhibition in data set [3] and in data set [4] was < 50% each time. Also, the inhibition at 24 h, 3 µM in data set [6] was < 50%.

Regarding `Cc1cc(Nc2nc(Nc3ccc(NC(=O)C4CC4)cc3)nc(N3CCOCC3)n2)n[nH]1`, the IC50 in data set [1] and in data set [2] was > 3000 nM each time. The inhibition at 24 h, 3 µM in data set [5] and in data set [6] was < 50% each time.

On to `Cc1cc(Nc2nc(Sc3ccc(NC(=O)C4CC4)cc3)nc(N3CCN(C)CC3)n2)n[nH]1`, for which the results for the IC50 in data set [1] and in data set [2] were 440 nM and 800 nM, respectively. Besides, the inhibition in data set [3] was < 50%.
